Test results: ChEMBL document CHEMBL1140947, “Enantioselectivity in cardioprotection induced by (S)- (-)-2,2-dimethyl-N-(4'-acetamido-benzyl)-4-spiromorpholone-chromane” (2009)

Assays:
Type in all cases: functional, Heart
Details in all cases: route intraperitoneal
Rattus norvegicus [1] = test: Cardioprotective effect in Langendorff perfused Wistar rat hearts assessed as ischemic damage measured by rate-pressure product-120 at 40 mg/kg, ip
Procedure, shortened: (§1)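 Rats pretreated intraperitoneally (test agents 40 mg/kg; reference agents 40 or 1 mg/kg); hearts isolated and Langendorff-perfused through an ischemia-reperfusion cycle. Rate-pressure product at 120 min reperfusion expressed as % of the last preischemic minute. After reperfusion, TTC staining of left ventricle (necrotic white/pale pink, healthy red); injured area given as % of total area. Mean ± SE, n = 4-6 experiments.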

Rattus norvegicus [2] = test: Cardioprotective effect in Langendorff perfused Wistar rat hearts assessed as ratio for ischemic injured area to total area at 40 mg/kg, ip; procedure, shortened: as §1
Rattus norvegicus [3] = test: Cardioprotective effect in Langendorff perfused Wistar rat hearts assessed as ischemic damage measured by rate-pressure product-120 at 1 mg/kg, ip; procedure, shortened: as §1
Rattus norvegicus [4] = test: Cardioprotective effect in Langendorff perfused Wistar rat hearts assessed as ratio for ischemic injured area to total area at 1 mg/kg, ip; procedure, shortened: as §1

| Structure (SMILES) | Activity (Rattus norvegicus [1]) | Activity (Rattus norvegicus [2]) | Activity (Rattus norvegicus [3]) | Activity (Rattus norvegicus [4]) |
| --- | --- | --- | --- | --- |
| CC1=Nc2ccc(Cl)cc2S(=O)(=O)N1 [DIAZOXIDE] | 45% | 25% | – | – |
| CC(=O)Nc1ccc(CN2C[C@]3(CC(C)(C)Oc4ccccc43)OCC2=O)cc1 | 27% | 35% | – | – |
| CC1(C)Oc2ccc(C#N)cc2C(N2CCCC2=O)C1O (stereo not given) [CROMAKALIM] | – | – | 86% | 23% |
| CC(=O)Nc1ccc(CN2CC3(CC(C)(C)Oc4ccccc43)OCC2=O)cc1 (racemic) | 59% | 22% | – | – |
| CC(=O)Nc1ccc(CN2C[C@@]3(CC(C)(C)Oc4ccccc43)OCC2=O)cc1 | 64% | 16% | – | – |
